How the values were obtained:
Assay type in all cases: functional
[1] = Growth inhibition of human Hs 578T cells after 48 hrs by sulforhodamine B assay; conditions: for CC50: read-out: LD50 (the source's name)
Method in brief: (§1)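 NCI-60 panel screen by SRB assay (Rubinstein method). Percentage growth taken from optical density of SRB colour, read before and 48 hrs after exposure to compound or vehicle control. All analogues first screened at 10^-5 M. Analogues giving 60% growth inhibition at that level in at least eight lines then went to a five-concentration dose-response study.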

786-0 = assay: Growth inhibition of human 786-0 cells after 48 hrs by sulforhodamine B assay; conditions: 786-0, 48 h; for LC50 (concentration killing 50% of cells): read-out: LD50; method in brief: as §1
[2] = Growth inhibition of human UACC62 cells after 48 hrs by sulforhodamine B assay; conditions: UACC-62, 48 h; for CC50: read-out: LD50 (the source's name); method in brief: as §1
[3] = Growth inhibition of human COLO205 cells after 48 hrs by sulforhodamine B assay; conditions: COLO 205, 48 h; for CC50: read-out: LD50 (the source's name); method in brief: as §1
M14 = assay: Growth inhibition of human M14 cells after 48 hrs by sulforhodamine B assay; conditions: M14, 48 h; for CC50: read-out: LD50 (the source's name); method in brief: as §1
[4] = Growth inhibition of human OVCAR4 cells after 48 hrs by sulforhodamine B assay; conditions: OVCAR-4, 48 h; for LC50 (concentration killing 50% of cells): read-out: LD50; method in brief: as §1
[5] = Growth inhibition of human HL-60(TB) cells after 48 hrs by sulforhodamine B assay; conditions: HL-60, 48 h; for CC50: read-out: LD50 (the source's name); method in brief: as §1
SK-MEL-28 = assay: Growth inhibition of human SK-MEL-28 cells after 48 hrs by sulforhodamine B assay; conditions: SK-MEL-28, 48 h; for CC50: read-out: LD50 (the source's name); method in brief: as §1
[6] = Growth inhibition of human SF539 cells after 48 hrs by sulforhodamine B assay; conditions: SF-539, 48 h; for LC50 (concentration giving 50% cell kill): read-out: LD50
Method in brief: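 NCI-60 sulforhodamine B screen. Compounds were first tested at a single dose of 10⁻⁵ M; hits, defined as ≥60% growth inhibition in at least eight lines, went on to a five-concentration dose–response. SRB optical density was read before and 48 h after exposure to compound or vehicle. Percentage growth was calculated from OD.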

Row | Structure (SMILES) | GI50 [1] | CC50 [1] | GI50 (786-0) | LC50 (concentration killing 50% of cells) (786-0) | GI50 [2] | CC50 [2] | GI50 [3] | CC50 [3] | GI50 (M14) | CC50 (M14) | GI50 [4] | LC50 (concentration killing 50% of cells) [4] | GI50 [5] | CC50 [5] | GI50 (SK-MEL-28) | CC50 (SK-MEL-28) | GI50 [6] | LC50 (concentration giving 50% cell kill) [6] | TGI [6]
1 | COc1cc(-c2n[nH]nc2-c2ccc3c(c2)OCCO3)cc(OC)c1OC | 668 nM | > 100000 nM | < 10 nM | > 100000 nM | > 100000 nM | > 100000 nM | 27 nM | > 100000 nM | < 10 nM | > 100000 nM | 34 nM | > 100000 nM | 19 nM | > 100000 nM | > 100000 nM | > 100000 nM | < 10 nM | > 100000 nM | –
2 | COc1cc(-c2n[nH]nc2-c2ccc3ccccc3n2)cc(OC)c1OC | – | – | 43 nM | > 100000 nM | 157 nM | > 100000 nM | 228 nM | > 100000 nM | 22 nM | > 100000 nM | 77 nM | > 100000 nM | 30 nM | > 100000 nM | > 100000 nM | > 100000 nM | 20 nM | > 100000 nM | –
3 | COc1cc(-c2n[nH]nc2-c2ccc3c(c2)OCO3)cc(OC)c1OC | 440 nM | > 100000 nM | 620 nM | > 100000 nM | > 100000 nM | > 100000 nM | 310 nM | > 100000 nM | – | – | 80 nM | > 100000 nM | 200 nM | > 100000 nM | 240 nM | > 100000 nM | 180 nM | > 100000 nM | –
4 | Clc1ccc(-c2n[nH]nc2-c2ccccn2)c(Cl)c1 | 11600 nM | > 100000 nM | 2750 nM | > 100000 nM | 3350 nM | > 100000 nM | 2890 nM | > 100000 nM | 14300 nM | > 100000 nM | 3040 nM | > 100000 nM | 5750 nM | > 100000 nM | 5390 nM | > 100000 nM | – | – | –
5 | COc1ccc(-c2n[nH]nc2-c2cc(OC)cc(OC)c2)cc1 | 41 nM | > 100000 nM | 15 nM | > 100000 nM | < 10 nM | > 100000 nM | 149 nM | > 100000 nM | < 10 nM | > 100000 nM | – | – | 23 nM | > 100000 nM | – | – | 14 nM | > 100000 nM | –
6 | COc1ccc(-c2nn[nH]c2-c2cc(OC)c(OC)c(OC)c2)cc1 | < 10 nM | > 100000 nM | < 10 nM | > 100000 nM | – | – | 29 nM | > 100000 nM | < 10 nM | > 100000 nM | < 10 nM | > 100000 nM | < 10 nM | > 100000 nM | – | – | < 10 nM | > 100000 nM | < 10 nM
